Experiments:
[1] = tested on: Leishmania donovani; test: Ratio of Sodium stibogluconate IC50 to compound IC50 for amastigote stage of Leishmania donovani MHOM/IN/80/Dd8 infected in mouse J774.1 cells; format: functional
[2] = (§1) Selectivity index, ratio of CC50 for African green monkey Vero cells to IC50 for amastigote stage of Leishmania donovani MHOM/IN/80/Dd8; format: functional
Summary of the method: (§2)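 SI was calculated as CC50 on Vero cells (MTT viability) divided by IC50 on L. donovani intramacrophagic amastigotes. IC50 came from four-parameter Hill regression and CC50 from a Huber–Koella template. Both are means of three independent experiments.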

[3] = tested on: Leishmania donovani; test: Ratio of Miltefosine IC50 to compound IC50 for amastigote stage of Leishmania donovani MHOM/IN/80/Dd8 infected in mouse J774.1 cells; format: functional
[4] = (§3) Cytotoxicity against African green monkey Vero cells assessed as cell viability after 72 hrs by MTT assay; format: cell-based; conditions: chlorocebus sabaeus, Vero cells
Summary of the method: (§4)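 Vero cells were used, with viability read by MTT assay and podophyllotoxin as the reference cytotoxic drug. CC50 (50% maximum cytotoxic concentration) was estimated with a preformed template following Huber and Koella. Values are mean ± S.D. of three independent experiments.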

[5] = tested on: Leishmania donovani; test: Antileishmanial activity against amastigote stage of Leishmania donovani MHOM/IN/80/Dd8 infected in mouse J774.1 cells after 72 hrs by luciferase reporter gene assay; format: functional, organism-based
Summary of the method: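 Intracellular L. donovani amastigotes growing inside macrophages were exposed to a concentration series. IC50 was obtained by nonlinear regression of the concentration-response curve with a four-parameter Hill equation. Values are mean ± S.D. of three independent experiments. Reference drugs were sodium stibogluconate and miltefosine.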

[6] = tested on: Vero; test: as §3; format: cell-based; conditions: chlorocebus sabaeus, vero, 72 h; summary of the method: as §4
[7] = tested on: Vero; test: as §1; format: functional; summary of the method: as §2
[8] = Leishmania donovani, MHOM/IN/80/Dd8, J774.1, 72 h

Row | IC50 [5, 8] [µM] | Compound | Ratio CC50/IC50 [2] | CC50 at 72 h [4] [µM] | further results
1 | 5.02 | COc1cc(/C=C2\CN(C(=O)c3cc(/C=C/C4C(C)=CCCC4(C)C)on3)C/C(=C\c3ccc(OCc4ccccc4)c(OC)c3)C2=O)ccc1OCc1ccccc1 (stereo unspecified) | >79.68 | > 400 | Ratio IC50 [1]: 10; Ratio IC50 [3]: 1.6
2 |  | SODIUM ANTIMONY GLUCONATE [listing 1 of 2 here] |  |  | CC50 [6]: > 400 µM; IC50 ([5]; j774.1): 53.1 µM
3 | > 20 | COc1ccccc1/C=C1\CN(C(=O)c2cc(/C=C/C3C(C)=CCCC3(C)C)on2)C/C(=C\c2ccccc2OC)C1=O (stereo unspecified) |  |  | 
4 | 3.75 | COc1ccc(/C=C2\CN(C(=O)c3cc(/C=C/C4C(C)=CCCC4(C)C)on3)C/C(=C\c3ccc(OC)c(OC)c3)C2=O)cc1OC (stereo unspecified) | 12.2 | 45.8 | 
5 |  | SODIUM ANTIMONY GLUCONATE [listing 2 of 2 here] |  |  | Ratio CC50/IC50 [7]: > 7.53
6 | > 40 | CC1=CCCC(C)(C)C1/C=C/c1cc(C(=O)N2C/C(=C\c3ccc(OCc4ccccc4)cc3)C(=O)/C(=C/c3ccc(OCc4ccccc4)cc3)C2)no1 (stereo unspecified) |  |  | 
7 | 4.7 | COc1cc(/C=C2\CN(C(=O)c3cc(/C=C/C4C(C)=CCCC4(C)C)on3)C/C(=C\c3cc(OC)c(OC)c(OC)c3)C2=O)cc(OC)c1OC (stereo unspecified) | 5.38 | 25.3 | 
8 | > 40 | CC1=CCCC(C)(C)C1/C=C/c1cc(C(=O)N2C/C(=C\c3ccc(Cl)cc3)C(=O)/C(=C/c3ccc(Cl)cc3)C2)no1 (stereo unspecified) |  |  | 
9 | > 40 | COc1ccc(/C=C2\CN(C(=O)c3cc(/C=C/C4C(C)=CCCC4(C)C)on3)C/C(=C\c3ccc(OC)cc3)C2=O)cc1 (stereo unspecified) |  |  | 
10 | 6.1 | CCOc1cc(/C=C2\CN(C(=O)c3cc(/C=C/C4C(C)=CCCC4(C)C)on3)C/C(=C\c3ccc(O)c(OCC)c3)C2=O)ccc1O (stereo unspecified) | 4.53 | 27.7 | 
11 | 1.83 | COc1cc(/C=C2\CN(C(=O)c3cc(/C=C/C4C(C)=CCCC4(C)C)on3)C/C(=C\c3ccc(O)c(OC)c3)C2=O)ccc1O (stereo unspecified) | 12.81 | 23.4 | 

Row | Compound | IC50 [5, 8] [µM] | Ratio CC50/IC50 [2] | CC50 at 72 h [4] [µM] | further results
12 | CCCCCCCCCCCCCCCCOP(=O)([O-])OCC[N+](C)(C)C [MILTEFOSINE] | 8.1 | 6.52 |  | 
